What is called IC50 is the concentration that inhibits the measured activity by half. The low end stands for greater potency in that assay, the high end for weaker potency in that assay.

IC50 data for 6 molecules are collected here from ChEMBL document CHEMBL1148991, “Antifungal flavonoids from Hildegardia barteri” (J Nat Prod, 2005).

≈ marks a conversion by molar mass, not a printed value.

Holding throughout (format): functional, organism-based
Experiment [1] relates to Candida albicans. Kind of experiment: Antifungal activity against azole-sensitive Candida albicans by broth microdilution assay. In a few lines: (§1)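 Follow-up panel of recent drug-resistant and drug-sensitive clinical Candida isolates, tested alongside quality control strains C. krusei ATCC 6258 and C. parapsilopsis ATCC 22019.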
(Dilution methods test growth across graded concentrations, often in twofold steps.)

Experiment [2] concerns Candida albicans. As to the kind of experiment: Antifungal activity against polyene-resistant Candida albicans by broth microdilution assay. The essentials: as §1
In experiment [3] the test system is Nakaseomyces glabratus. Kind of experiment: Antifungal activity against azole-resistant Candida glabrata by broth microdilution assay. The essentials:
as §1

Another experiment deals with Pichia kudriavzevii. As to the kind of experiment: Antifungal activity against azole-resistant Candida krusei by broth microdilution assay. The essentials: as §1
For experiment [4], the system named is Candida albicans. Kind of experiment: Antifungal activity against azole-resistant Candida albicans by broth microdilution assay. The essentials: as §1
Experiment [5] relates to Nakaseomyces glabratus. Kind of experiment: Antifungal activity against polyene-resistant Candida glabrata by broth microdilution assay. The essentials:
as §1

With `Oc1cc2c(cc1O)[C@@H]1Oc3cc4c(cc3[C@@H]1CO2)OCO4`, the half-inhibitory concentration (IC50) with Candida albicans [1] was 128 µg/mL (≈ 426 µM); in the experiment on Candida albicans [2], 128 µg/mL (≈ 426 µM); in the experiment with Nakaseomyces glabratus [3], 32 µg/mL (≈ 107 µM); in the experiment on Pichia kudriavzevii, 128 µg/mL (≈ 426 µM); in the experiment with Candida albicans [4], 32 µg/mL (≈ 107 µM); in the experiment with Nakaseomyces glabratus [5], 32 µg/mL (≈ 107 µM).
As to `C[C@@H]1[C@H](O)[C@@H](C)/C=C/C=C/C=C/C=C/C=C/C=C/C=C/[C@H](O[C@@H]2O[C@H](C)[C@@H](O)[C@H](N)[C@@H]2O)C[C@@H]2O[C@](O)(C[C@@H](O)C[C@@H](O)[C@H](O)CC[C@@H](O)C[C@@H](O)CC(=O)O[C@H]1C)C[C@H](O)[C@H]2C(=O)O` [AMPHOTERICIN B], the IC50 was determined as 3 µg/mL (≈ 3.25 µM) in the experiment with Candida albicans [2] and 4 µg/mL (≈ 4.33 µM) in the experiment with Nakaseomyces glabratus [5].
For `Cc1c(O)c(C)c2c(c1O)C(=O)C[C@@H](c1ccc(O)cc1)O2` [FARREROL], the IC50 in the experiment with Candida albicans [1], in the experiment with Candida albicans [2], in the experiment on Nakaseomyces glabratus [3], in the experiment with Pichia kudriavzevii, in the experiment with Candida albicans [4] and in the experiment on Nakaseomyces glabratus [5] was above 32 µg/mL throughout.
Consider `OC(Cn1cncn1)(Cn1cncn1)c1ccc(F)cc1F` [FLUCONAZOLE], for which the IC50 in the experiment with Candida albicans [1] is 0.12 µg/mL (≈ 0.392 µM); in the experiment with Nakaseomyces glabratus [3] it was 256 µg/mL (≈ 836 µM); in the experiment with Pichia kudriavzevii, 128 µg/mL (≈ 418 µM); with Candida albicans [4] it was 256 µg/mL (≈ 836 µM).
Turning to `COc1cc2c(cc1O)C[C@H](c1cc3c(cc1O)OCO3)CO2` [HILDEGARDIOL], the IC50 with Candida albicans [1] is above 128 µg/mL; in the experiment on Candida albicans [2], above 128 µg/mL; with Nakaseomyces glabratus [3], at least 64 µg/mL; with Pichia kudriavzevii it was above 128 µg/mL; in the experiment on Candida albicans [4], at least 64 µg/mL; in the experiment with Nakaseomyces glabratus [5], above 128 µg/mL.
For the molecule `C[C@@H](c1ncncc1F)[C@](O)(Cn1cncn1)c1ccc(F)cc1F` [VORICONAZOLE], the concentration for half-maximal inhibition (IC50) amounted to 0.007 µg/mL (≈ 0.02 µM) in the experiment on Candida albicans [1], 8 µg/mL (≈ 22.9 µM) in the experiment on Nakaseomyces glabratus [3], 1 µg/mL (≈ 2.86 µM) in the experiment with Pichia kudriavzevii and 4 µg/mL (≈ 11.5 µM) in the experiment on Candida albicans [4].
